ChEMBL document CHEMBL3244312, “Cannabinoids. 1. 1-Amino- and 1-mercapto-7,8,9,10-tetrahydro-6H-dibenzo [b,d]pyrans” (1977)
Calls of active or inactive are those of the source. The calls are words filed in the database; no cut-off is given here.

Legend:
Mus musculus [1] = test: CNS activity in mouse assessed as alteration of exploratory behaviour at 20 mg/kg, po; type: functional, organism-based; design: dose 20 mg/kg
How it was run: (§1)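 Mice in groups of five, dosed orally, placed in doughnut-shaped activity cages (six infrared photocells) 90 min post-dose. Beam breaks counted cumulatively at 30, 60, 90 and 120 min in cage ([…]) plus 120-min total. Counts compared with vehicle-injected controls. Compounds dissolved in acetone.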

Rattus norvegicus [2] = test: CNS activity in rat assessed as protection against muricide at 10 mg/kg, po; type: functional, organism-based; design: dose 10 mg/kg
How it was run: (§2)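 Rats with innate mouse-killing behaviour, control kill time under 5 s; three rats per dose, oral dosing, vehicle controls at equal injection volume. Muricide scored 15–360 min post-dose (0 = 0–59 s, 1 = 60–120 s, 2 = >120 s). Scores converted to percent protection versus vehicle; Student's t test for significance.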

Rattus norvegicus [3] = test: CNS activity in septal-lesioned rat assessed as decrease in hyperreactivity behaviour at 10 mg/kg, po; type: functional, organism-based; design: dose 10 mg/kg
How it was run: (§3)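 Septal-lesioned rats rated hyperreactive at score ≥11 used as their own controls; oral dosing. Reactivity rated at 30, 60, 120, 240, 300 min post-dose. P value = postdrug rating sum / predrug sum per period. E value = mean of ten 30-min periods over 300 min, interpolated, / predrug sum. Student's t test, p<0.01.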

Rattus norvegicus [4] = test: CNS activity in po dosed rat assessed as protection against muricide; type: functional; settings: for minimal effective dose: Rattus norvegicus, po, read-out: MED; how it was run: as §2
Mus musculus [5] = test: CNS activity in po dosed mouse assessed as alteration of exploratory behaviour; type: functional; settings: for minimal effective dose: Mus musculus, po, read-out: MED; how it was run: as §1
Rattus norvegicus [6] = test: CNS activity in po dosed septal-lesioned rat assessed as decrease in hyperreactivity behaviour; type: functional; settings: for minimal effective dose: Rattus norvegicus, po, read-out: MED; how it was run: as §3

Row | SMILES | Activity (Mus musculus [1]) | Activity (Rattus norvegicus [2]) | Activity (Rattus norvegicus [3]) | minimal effective dose (Mus musculus [5]) [mg/kg] | further results
1 | CCCCCc1cc(NC(C)=O)c2c(c1)OC(C)(C)C1=C2CC(C)CC1 (racemic) | inactive | inactive | inactive | – | –
2 | CCCCCc1cc(O)c2c(c1)OC(C)(C)C1=C2CC(C)CC1 (racemic) | inactive | – | inactive | – | minimal effective dose (Rattus norvegicus [4]): 10 mg/kg
3 | CCCCCCC(C)(C)c1cc(NS(C)(=O)=O)c2c(c1)OC(C)(C)C1=C2CC(C)CC1 (racemic) | – | inactive | inactive | 20 | –
4 | CCCCCCC(C)(C)c1cc(N)c2c(c1)OC(C)(C)C1=C2CC(C)CC1 (stereo in doubt; d-10c) [listing 1 of 2 here] | – | inactive | inactive | – | –
5 | CCCCCCC(C)(C)c1cc(N)c2c(c1)OC(C)(C)C1=C2CC(C)CC1 (stereo in doubt; l-10c) [listing 1 of 2 here] | – | – | – | – | MED (Rattus norvegicus [4]): 10 mg/kg; MED (Mus musculus [5]): 5 mg/kg
6 | CCCCCC(C)C(C)c1cc(NC(C)=O)c2c(c1)OC(C)(C)C1=C2CC(C)CC1 (racemic) | inactive | – | inactive | – | minimal effective dose (Rattus norvegicus [4]): 10 mg/kg
7 | CCCCCCC(C)(C)c1cc(N)c2c(c1)OC(C)(C)C1=C2CC(C)CC1 (stereo in doubt; l-10c) [listing 2 of 2 here] | – | – | inactive | – | –
8 | CCCCCCC(C)(C)c1cc(N)c2c(c1)OC(C)(C)C1=C2CC(C)CC1 (racemic) [listing 1 of 2 here] | – | – | inactive | – | –
9 | CCCCCC(C)C(C)c1cc(S)c2c(c1)OC(C)(C)C1=C2CC(C)CC1 (racemic) | inactive | inactive | inactive | – | –
10 | CCCCCc1cc2c(c(N(C)C)c1)C1=C(CCC(C)C1)C(C)(C)O2 (racemic) | inactive | inactive | inactive | – | –
11 | CCCCCC(C)C(C)c1cc(NC)c2c(c1)OC(C)(C)C1=C2CC(C)CC1 (racemic) | – | inactive | inactive | 20 | –
12 | CCCCCCC(C)(C)c1cc(N)c2c(c1)OC(C)(C)C1=C2CC(C)CC1 (racemic) [listing 2 of 2 here] | – | – | – | 5 | minimal effective dose (Rattus norvegicus [4]): 10 mg/kg
13 | CCCCCC(C)C(C)c1cc(O)c2c(c1)OC(C)(C)C1=C2CC(C)CC1 (racemic) | – | – | – | 0.62 | minimal effective dose (Rattus norvegicus [4]): 2.5 mg/kg; minimal effective dose (Rattus norvegicus [6]): 5 mg/kg
14 | CCCCCc1cc(S)c2c(c1)OC(C)(C)C1=C2CC(C)CC1 (racemic) | inactive | inactive | inactive | – | –
15 | CCCCCCC(C)(C)c1cc(O)c2c(c1)OC(C)(C)C1=C2CC(C)CC1 (stereo in doubt; d-4c) | – | – | – | – | MED (Rattus norvegicus [4]): 5 mg/kg; MED (Mus musculus [5]): 0.31 mg/kg; MED (Rattus norvegicus [6]): 2.5 mg/kg
16 | CCCCCc1cc(N)c2c(c1)OC(C)(C)C1=C2CC(C)CC1 (racemic) | inactive | inactive | inactive | – | –
17 | CCCCCCC(C)(C)c1cc(O)c2c(c1)OC(C)(C)C1=C2CC(C)CC1 (racemic) | – | – | – | 0.62 | MED (Rattus norvegicus [4]): 0.62 mg/kg; minimal effective dose (Rattus norvegicus [6]): 1.25 mg/kg
18 | CCCCCC(C)C(C)c1cc2c(c(N(C)C)c1)C1=C(CCC(C)C1)C(C)(C)O2 (racemic) | – | inactive | inactive | 20 | –
19 | CCCCCC(C)C(C)c1cc(N)c2c(c1)OC(C)(C)C1=C2CC(C)CC1 (racemic) | – | – | – | 2.5 | minimal effective dose (Rattus norvegicus [4]): 5 mg/kg; minimal effective dose (Rattus norvegicus [6]): 10 mg/kg
20 | CCCCCCC(C)(C)c1cc(N)c2c(c1)OC(C)(C)C1=C2CC(C)CC1 (stereo in doubt; d-10c) [listing 2 of 2 here] | – | – | – | – | MED (Mus musculus [5]): 10 mg/kg
21 | CCCCCCC(C)(C)c1cc(O)c2c(c1)OC(C)(C)C1=C2CC(C)CC1 (stereo in doubt; l-4c) | – | – | – | – | MED (Rattus norvegicus [4]): 1.25 mg/kg
